Assay results reported in ChEMBL document CHEMBL3085664, “Structure-activity relationship of imidazopyridinium analogues as antagonists of neuropeptide s receptor” (J Med Chem, 2013).

What was measured:
Neuropeptide S receptor [1] = molecular target: T1, Neuropeptide S receptor (Homo sapiens, UniProt Q6W5P4); experiment: Displacement of [125I]Tyr10-NPS from human neuropeptide S receptor expressed in CHO cells after 1.5 hrs by liquid scintillation counting; assay type: cell-based
T1 sequence (Q6W5P4 whole entry): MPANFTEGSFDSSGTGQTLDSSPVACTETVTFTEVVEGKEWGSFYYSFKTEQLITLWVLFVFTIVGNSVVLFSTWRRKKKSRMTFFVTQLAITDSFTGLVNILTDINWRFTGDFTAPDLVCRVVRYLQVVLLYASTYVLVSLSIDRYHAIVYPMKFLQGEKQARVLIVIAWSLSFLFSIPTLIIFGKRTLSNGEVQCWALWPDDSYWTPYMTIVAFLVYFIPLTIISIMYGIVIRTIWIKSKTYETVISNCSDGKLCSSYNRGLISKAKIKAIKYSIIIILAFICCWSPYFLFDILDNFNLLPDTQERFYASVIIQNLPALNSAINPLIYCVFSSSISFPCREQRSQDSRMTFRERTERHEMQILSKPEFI
How it was run: (§1)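 Whole CHO cells stably expressing human NPSR at 90–95% confluency in 24-well plates. Cells were incubated with 0.15 nM [125I]Y10-NPS plus increasing compound or unlabeled NPS in DMEM/0.1% BSA, 20°C, 1.5 hr. Nonspecific binding was defined with 1 µM unlabeled human NPS. Cells were washed, lysed in 1 N NaOH and counted by liquid scintillation. IC50 from one experiment in duplicate.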

Neuropeptide S receptor [2] = molecular target: T1, Neuropeptide S receptor; experiment: Antagonist activity at neuropeptide S receptor (unknown origin) expressed in CHO cells assessed as inhibition of NPS-induced ERK activation after 20 mins by HTRF assay; assay type: cell-based
[3] = Metabolic stability in mouse liver microsomes assessed as compound remaining after 30 mins in presence NADPH; assay type: ADME, Microsome; conditions: read-out: Stability
How it was run: (§2)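 Compound was incubated with mouse liver microsomes, and percent parent remaining was determined at 15, 30 and 60 min. Values are means from a single experiment run in duplicate.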

[4] = Metabolic stability in mouse liver microsomes assessed as compound remaining after 30 mins in absence NADPH; assay type: ADME, Microsome; conditions: read-out: Stability; how it was run: as §2
Neuropeptide S receptor [5] = molecular target: T1, Neuropeptide S receptor; experiment: Displacement of [125I]Tyr10-NPS from neuropeptide S receptor (unknown origin); how it was run: as §1
[6] = Metabolic stability in mouse liver microsomes assessed as compound remaining after 15 mins in absence NADPH; assay type: ADME, Microsome; conditions: read-out: Stability; how it was run: as §2
[7] = Metabolic stability in mouse liver microsomes assessed as compound remaining after 60 mins in presence NADPH; assay type: ADME, Microsome; conditions: read-out: Stability; how it was run: as §2
Neuropeptide S receptor [8] = molecular target: T1, Neuropeptide S receptor; experiment: Antagonist activity at neuropeptide S receptor (unknown origin) expressed in CHO cells assessed as cAMP level after 30 mins by […] assay; assay type: functional, cell-based; conditions: read-out: IC50
How it was run: (§3)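 CHO cells stably expressing NPSR, 1800 cells/well in 1536-well format, seeded overnight at 37°C in medium without Geneticin. Stimulation buffer (PBS, 0.1% BSA, 0.05% Tween-20, 500µM Ro 20-1724, EC80 NPS) was added for 30 min at 37°C. cAMP was read by HTRF (d2-cAMP/cryptate anti-cAMP in lysis buffer, 30 min). IC50 is the mean with SD of two independent experiments, each run in duplicate.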

[9] = Metabolic stability in mouse liver microsomes assessed as compound remaining after 60 mins in absence NADPH; assay type: ADME, Microsome; conditions: read-out: Stability; how it was run: as §2
Neuropeptide S receptor [10] = molecular target: T1, Neuropeptide S receptor; experiment: Antagonist activity at neuropeptide S receptor (unknown origin) expressed in CHO cells assessed as inhibition of NPS-induced calcium mobilization after 10 mins by fluorescence assay; assay type: functional, cell-based; conditions: read-out: IC50
How it was run: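 CHO-NPSR cells, 2000/well in 1536-well plates, incubated overnight, then loaded with no-wash calcium dye for 1 h at 37°C. Compound in DMSO was added for 10 min. Baseline fluorescence was recorded 6 s at 1 Hz, then EC80 NPS in stimulation buffer was added and recording continued 4 min at 1 Hz on a kinetic reader. IC50 is the mean with SD of two independent experiments in duplicate.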

[11] = Metabolic stability in mouse liver microsomes assessed as compound remaining after 15 mins in presence NADPH; assay type: ADME, Microsome; conditions: read-out: Stability; how it was run: as §2
Neuropeptide S receptor [12] = molecular target: T1, Neuropeptide S receptor; experiment: Antagonist activity at neuropeptide S receptor (unknown origin) assessed as intracellular calcium level by cell based assay; assay type: functional
How it was run: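 CHO cells stably expressing NPSR were seeded at 2000 cells/well and incubated overnight at 37 °C, 5% CO2. They were loaded with no-wash calcium dye for 1 h, then preincubated with compound in DMSO for 10 min. Stimulation used NPS at EC80 in PBS/0.1% BSA/0.05% Tween-20 with 500 µM Ro 20-1724. Kinetic fluorescence was read at 1 Hz: 6 s baseline, then 4 min. IC50 is the mean ± SD of two independent experiments, each in duplicate.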

Neuropeptide S receptor [13] = molecular target: T1, Neuropeptide S receptor; experiment: Antagonist activity at neuropeptide S receptor (unknown origin) assessed as cAMP level by cell based assay; assay type: functional; how it was run: as §3

IC50 (Neuropeptide S receptor [12]) [µM]	IC50 (Neuropeptide S receptor [13]) [µM]	SMILES	IC50 (Neuropeptide S receptor [1]) [µM]	IC50 (Neuropeptide S receptor [2]) [µM]	remaining at 0.5 h [3] [%]	remaining at 0.5 h [4] [%]	IC50 (Neuropeptide S receptor [5]) [µM]	remaining at 0.25 h [6] [%]	remaining at 1 h [7] [%]	IC50 (Neuropeptide S receptor [8]) [µM]	remaining at 1 h [9] [%]	IC50 (Neuropeptide S receptor [10]) [µM]	remaining at 0.25 h [11] [%]
–	–	CCC(C)(CCN1CCOCC1)N(Cc1cc2ccccc2n(C)c1=O)C(=O)C1CCCCC1 (centres undefined)	0.0067	0.011	0	97	0.0013	103	0	0.0012	94	0.055	0
1.4	4.9	COc1ccc(C2c3c(ccc4ccccc34)OC3N=CN(CCN4CCOCC4)C(=N)C32)cc1OC (centres undefined)	–	–	–	–	0.19	–	–	–	–	–	–
